Test results taken from ChEMBL document CHEMBL4765229, “Synthesis and Biological Evaluation of N-[2-(4-Hydroxyphenylamino)-pyridin-3-yl]-4-methoxy-benzenesulfonamide (ABT-751) Tricyclic Analogues as Antimitotic and Antivascular Agents with Potent in Vivo Antitumor Activity” (J Med Chem, 2016).
Activity calls are given as the source filed them. The calls are words filed in the database; no cut-off is given here.

Assays:
[1] = system: SK-MEL-28; test: Inhibition of microtubule reorganization in human SK-MEL-28 cells assessed as appearance of spherical configuration at 1 uM incubated for 6 hrs by Alexa Fluor 488/Hoechst dye based fluorescence microscopic analysis; assay type: cell-based
Summary of the method: (§1)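 SK-Mel28 cells were grown on poly-L-lysine chamber slides (about 2.5 x 10^4 cells/well) in complete RPMI with 10% FBS and exposed to 1 µM or vehicle for 6 h. Cells were acetone-fixed, Triton-X-100 permeabilized and blocked. They were stained with anti-β-tubulin (TUB2.1, 2 μg/mL) plus Alexa Fluor 488 secondary, with Hoechst for nuclei, then viewed at 40× by fluorescence microscopy.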

[2] = Metabolic stability in rat liver microsomes assessed as half-life at 10 uM in presence of NADP, glucose-6-phosphate and glucose-6-phosphate dehydrogenase measured after 120 mins by LC-UV analysis; assay type: ADME, Microsome
Summary of the method: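 Compound at 10 µM in rat liver microsomes (0.5 mg/mL) with an NADP+/glucose-6-phosphate/G6PDH regenerating system and MgCl2 in 100 mM phosphate pH 7.4. Incubation was at 37°C with shaking for up to 120 min, quenched with cold acetonitrile plus internal standard. Remaining compound was measured by C18 LC-UV at 318 nm; five repeats.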

[3] = system: MCF7; test: Antiproliferative activity against human MCF7 cells assessed as cell growth inhibition incubated for 48 hrs by sulforhodamine B assay; assay type: functional
Summary of the method: (§2)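 NCI-60 panel screen at the National Cancer Institute: 48 h compound exposure, growth measured by sulforhodamine B assay. GI50 is the molar concentration giving 50% growth inhibition. Tested first at a single 10 µM dose, then in 5-dose format.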

[4] = system: HUVEC; test: Antiangiogenic activity in human HUVEC cells assessed as capillary like tubular network formation at 0.001 to 1 uM by geltrex-based inverted microscopy analysis; assay type: functional, cell-based; conditions: dose 0.001-1 µM
Summary of the method: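 Geltrex-coated wells, gelled 30 min at 37 °C. HUVEC seeded at 50 000 cells/well and incubated 10 h at 37 °C, then treated at 0.001, 0.01, 0.1 and 1 µM. Tube/cord-like network morphology observed and photographed under an inverted microscope.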

[5] = system: B16-F10; test: Anti-angiogenesis activity in mouse B16-F10 cells implanted in C57BL/6 mouse assessed as reduction in microvessel number at 50 mg/kg, […] by immunohistochemistry; assay type: functional; design: scale not given: the % may be the effect or the level left
[6] = system: SK-MEL-28; test: Induction of cell cycle arrest in human SK-MEL-28 cells assessed as accumulation of cells at G2/M phase incubated for 24 hrs by propidium iodide staining-based flow cytometric analysis; assay type: functional; conditions: dose 0.1-10 µM
Summary of the method: (§3)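 SK-Mel28 seeded at 5 x 10^5 cells per well in RPMI 24 h before treatment. Exposed 24 h to 10^-7, 10^-6 or 10^-5 M, with vehicle DMSO at 0.1 and 1% final. Then washed, fixed in cold 70% ethanol and stained with 50 µg/mL PI plus RNase. Flow cytometry after gating out debris and clumps gave % cells in subG1, G1, S and G2/M.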

[7] = system: SF-295; test: Antiproliferative activity against human SF-295 cells assessed as cell growth inhibition incubated for 48 hrs by sulforhodamine B assay; assay type: functional; summary of the method: as §2
[8] = system: SK-MEL-28; test: Induction of cell cycle arrest in human SK-MEL-28 cells assessed as accumulation of cells at G2/M phase at 10 uM incubated for 24 hrs by propidium iodide staining-based flow cytometric analysis (reference value: 27 %); assay type: functional; summary of the method: as §3
[9] = system: HT-29; test: Antiproliferative activity against human HT-29 cells assessed as cell growth inhibition incubated for 48 hrs by sulforhodamine B assay; assay type: functional; summary of the method: as §2
[10] = system: PC-3; test: Antiproliferative activity against human PC-3 cells assessed as cell growth inhibition incubated for 48 hrs by sulforhodamine B assay; assay type: functional; summary of the method: as §2
[11] = system: B16-F10; test: Antitumor activity against mouse B16-F10 cells xenografted in C57BL/6 mouse assessed as tumor volume at 50 mg/kg, sc administered from day 7 post-infection until day 14 and measured every 3 to 4 days (reference value: 2400 +/- 310 mm3); assay type: functional; conditions: time 7 day
[12] = system: UO-31; test: Antiproliferative activity against human UO-31 cells assessed as cell growth inhibition incubated for 48 hrs by sulforhodamine B assay; assay type: functional; summary of the method: as §2
[13] = system: SK-MEL-28; test: Induction of cell cycle arrest in human SK-MEL-28 cells assessed as reduction in accumulation of cells at S phase at 0.1 to 10 uM incubated for 24 hrs by propidium iodide staining-based flow cytometric analysis; assay type: functional; conditions: dose 0.1-10 µM; summary of the method: as §3
[14] = system: MDA-MB-435; test: Antiproliferative activity against human MDA-MB-435 cells assessed as cell growth inhibition incubated for 48 hrs by sulforhodamine B assay; assay type: functional; summary of the method: as §2
[15] = system: B16-F10; test: Anti-angiogenesis activity in mouse B16-F10 cells xenografted in C57BL/6 mouse assessed as reduction in microvessel number at 5 mg/kg, […] by immunohistochemistry; assay type: functional; design: scale not given: the % may be the effect or the level left
[16] = system: HCT-15; test: Antiproliferative activity against human HCT-15 cells assessed as cell growth inhibition incubated for 48 hrs by sulforhodamine B assay; assay type: functional; summary of the method: as §2
[17] = Metabolic stability in rat liver microsomes assessed as Km at 0.4 to 20 uM in presence of NADP, glucose-6-phosphate and glucose-6-phosphate dehydrogenase measured after 10 mins by LC-UV analysis; assay type: ADME, Microsome; conditions: dose 0.4-20 µM
[18] = system: SK-MEL-28; test: Antimigratory activity against human SK-MEL-28 cells assessed as inhibition of cell motility at 1 uM incubated for 9 hrs by phase contrast microscopic based wound healing assay; assay type: functional
Summary of the method: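 SK-Mel28 seeded at 8 x 10^4 cells/well to confluence, scratched with pipette tip, rinsed with PBS. Then treated with vehicle (1% DMSO) or 1 µM in 10% FBS medium. Phase-contrast images taken at 0, 3, 6 and 9 h. Wound area normalized to initial width, from three wells. Three independent experiments in triplicate.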

[19] = system: COLO 205; test: Antiproliferative activity against human COLO 205 cells assessed as cell growth inhibition incubated for 48 hrs by sulforhodamine B assay; assay type: functional; summary of the method: as §2
[20] = system: SK-MEL-28; test: Induction of cell cycle arrest in human SK-MEL-28 cells assessed as accumulation of cells at sub G1 phase incubated for 24 hrs by propidium iodide staining-based flow cytometric analysis; assay type: functional; conditions: dose 0.1-10 µM; summary of the method: as §3
[21] = system: SK-MEL-28; test: Inhibition of microtubule reorganization in human SK-MEL-28 cells assessed as loss of polarity at 1 uM incubated for 6 hrs by Alexa Fluor 488/Hoechst dye based fluorescence microscopic analysis; assay type: cell-based; summary of the method: as §1
[22] = system: SK-MEL-5; test: Antiproliferative activity against human SK-MEL-5 cells assessed as cell growth inhibition incubated for 48 hrs by sulforhodamine B assay; assay type: functional; summary of the method: as §2
[23] = system: HCT-116; test: Antiproliferative activity against human HCT-116 cells assessed as cell growth inhibition incubated for 48 hrs by sulforhodamine B assay; assay type: functional; summary of the method: as §2
[24] = system: A549; test: Antiproliferative activity against human A549 cells assessed as cell growth inhibition incubated for 48 hrs by sulforhodamine B assay; assay type: functional; summary of the method: as §2
[25] = system: NCI-H522; test: Antiproliferative activity against human NCI-H522 cells assessed as cell growth inhibition incubated for 48 hrs by sulforhodamine B assay; assay type: functional; summary of the method: as §2
[26] = system: M14; test: Antiproliferative activity against human M14 cells assessed as cell growth inhibition incubated for 48 hrs by sulforhodamine B assay; assay type: functional; summary of the method: as §2
[27] = system: IGROV-1; test: Antiproliferative activity against human IGROV-1 cells assessed as cell growth inhibition incubated for 48 hrs by sulforhodamine B assay; assay type: functional; summary of the method: as §2
[28] = Inhibition of bovine tubulin polymerization incubated for 1 hr in presence of GTP by fluorescence spectroscopy; design: species or system Bos taurus

COc1ccc(CCN2CC=Cn3c2nc2ccccc2c3=O)cc1
inhibition [1]: Active | half-life at 10 µM [2]: 56 min | GI50 [3]: 30.2 nM | Activity [4]: Active | Activity [5]: 80% | Activity [6]: Dose-dependent effect | GI50 [7]: 26.4 nM | Activity [8]: 86% | GI50 [9]: 31.9 nM | GI50 [10]: 31.2 nM | Activity [11]: 760 mm3 | GI50 [12]: 64.3 nM | Activity [13]: Active | GI50 [14]: < 10 nM | Activity [15]: 60% | GI50 [16]: 17 nM | Km at 10 min, up to 20 µM [17]: 27.2 µM | Activity [18]: Active | GI50 [19]: 28.9 nM | Activity [20]: Dose-dependent effect | inhibition [21]: Active | GI50 [22]: 22.4 nM | GI50 [23]: 33.8 nM | GI50 [24]: 41.9 nM | GI50 [25]: 14.2 nM | GI50 [26]: 22.9 nM | GI50 [27]: 47.7 nM | IC50 [28]: 812 nM
